Experimental data as given in ChEMBL document CHEMBL1147367, “Bioactive furanonaphthoquinones from Crescentia cujete” (J Nat Prod, 1993).
Converted amounts (≈) assume the structure as drawn.

What was measured:
Saccharomyces cerevisiae [1] = assay: DNA damaging activity against DNA repair-deficient RS 322YK (rad 52Y) yeast assessed as drug level required to produce 12 mm zone of inhibition; format: functional
How it was run: (§1)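 Agar well-diffusion test on yeast: sample placed in 100 μl wells and growth-inhibition zones measured. Potency given as IC12 in μg/ml, the concentration giving a 12 mm inhibition zone. rad 52 strain RS 322 YK lacks the recombination pathway for double-strand-break repair. RS 188 N is the repair-proficient RAD+ counterpart.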

Vero = assay: Cytotoxicity against african green monkey Vero cells; format: cell-based; conditions: Chlorocebus sabaeus
How it was run: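 Vero cells exposed to compound for 72 h; viability read by XTT staining; IC50 given in μg/ml.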

Saccharomyces cerevisiae [2] = assay: DNA damaging activity against RS 188N (RAD+) yeast assessed as drug level required to produce 12 mm zone of inhibition; format: functional; how it was run: as §1

Structure (SMILES) | IC12 (Saccharomyces cerevisiae [1]) [µg/mL] | IC50 (Vero) [µg/mL] | IC12 (Saccharomyces cerevisiae [2]) [µg/mL]
C=C(C)[C@@H]1OC2=C(C(=O)c3c(ccc(OC)c3OC)C2=O)[C@@H]1O | 47 | 3.7 (≈ 11.7 µM) | > 1000
CC(O)c1cc2c(o1)C(=O)c1ccccc1C2=O (stereo not given) | 14 | 0.41 (≈ 1.69 µM) | 180
C=C(C)C1CC2=C(O1)C(=O)c1cccc(O)c1C2=O (stereo not given) | 80 |  | 140
CC(O)c1cc2c(o1)C(=O)c1cccc(O)c1C2=O (stereo not given) | 3 | 0.21 (≈ 0.813 µM) | 10
CC[C@@]1(O)C(=O)OCc2c1cc1n(c2=O)Cc2cc3ccccc3nc2-1 [CAMPTOTHECIN] | 0.6 | 0.054 (≈ 0.155 µM) | 110
C=C(C)[C@H]1CC2=C(O1)C(=O)c1ccc(OC)c(OC)c1C2=O | 33 | 4.7 (≈ 15.7 µM) | 120
C=C(C)[C@H]1CC2=C(O1)C(=O)c1cccc(OC)c1C2=O | 48 | 4.3 (≈ 15.9 µM) | 280
